Measurements published in ChEMBL document CHEMBL1649547, “Telavancin disrupts the functional integrity of the bacterial membrane through targeted interaction with the cell wall precursor lipid II” (Antimicrob Agents Chemother, 2009).
Converted amounts (≈) assume the structure as drawn. The source made the active and inactive calls. The rule behind the calls is not given here.

Assays:
Staphylococcus aureus [1] = assay: Antibacterial activity against Staphylococcus aureus; type: functional
Procedure, shortened: (§1)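 MIC determined with commercially manufactured dry-form panels; the organisms were grown in cation-adjusted Mueller-Hinton II broth.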

Staphylococcus aureus [2] = assay: Antibacterial activity against Staphylococcus aureus assessed as induction of bacterial membrane depolarization at 8 ug/ml by flow cytometry; type: functional
Procedure, shortened: (§2)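 Membrane potential was measured with DiOC2(3) flow cytometry. Early-exponential cultures (A625 = 0.3) in cation-adjusted MHB were diluted to 106 CFU/ml and dosed in 5-ml aliquots at 37°C with shaking. Samples were stained 5 min with 30 µM DiOC2(3) (final). 5,000 events per sample were collected. The red/green fluorescence ratio was gated against a CCCP-depolarized population. The endpoint was 90 min unless noted.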

Staphylococcus aureus [3] = assay: Antibacterial activity against daptomycin-nonsusceptible Staphylococcus aureus MED2034; type: functional; procedure, shortened: as §1
Staphylococcus aureus [4] = assay: Antibacterial activity against Staphylococcus aureus grown in MHB medium assessed as induction of bacterial membrane depolarization at 2 to 32 ug/ml by flow cytometry; type: functional, organism-based
Procedure, shortened: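 MHB-grown S. aureus either kept in MHB or washed and resuspended in cation-containing PBS, then equilibrated 10 min at 37°C before telavancin 2–32 µg/ml. Time course of depolarization measured by DiOC2(3) flow cytometry (final 30 µM, 5 min stain, red/green ratio). Three independent experiments.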

Staphylococcus aureus [5] = assay: Antibacterial activity against Staphylococcus aureus assessed as change in cellular membrane integrity at 8 to 32 ug/ml up to 6 hrs by spectrophotometry; type: functional, organism-based
Procedure, shortened: (§3)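 S. aureus ATCC 33591 grown in MHB to early exponential phase (A625 = 0.3). 5 ml aliquots treated at final concentration, shaking water bath at 37°C. Turbidity read by spectrophotometer. Lysis also scored by microscopy: intact cells dark, lysed cells transparent; imaged at 0, 2 and 6 h, at least 30 cells per condition. Lysostaphin as lysis control. Three independent experiments.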

Staphylococcus aureus [6] = assay: Antibacterial activity against daptomycin-nonsusceptible Staphylococcus aureus MED2034 assessed as induction of bacterial membrane depolarization at 32 ug/ml by flow cytometry; type: functional; procedure, shortened: as §2
Staphylococcus aureus [7] = assay: Antibacterial activity against Staphylococcus aureus in presence of 0.05 mM D-Ala-D-Ala; type: functional
Staphylococcus aureus [8] = assay: Antibacterial activity against Staphylococcus aureus assessed as induction of bacterial membrane depolarization at 32 ug/ml by flow cytometry in presence of 5 mM D-Ala-D-Ala; type: functional
Procedure, shortened: (§4)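 S. aureus at 10^6 CFU/ml in MHB at 37°C. dKAA tripeptide (0.05, 0.5 or 5 mM) added before telavancin (8 or 32 µg/ml), 60 min reading. DiOC2(3) staining (final 30 µM, 5 min), flow cytometry of 5,000 events, red/green fluorescence ratio; depolarized gate defined with CCCP-treated cells.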

Staphylococcus aureus [9] = assay: Antibacterial activity against Staphylococcus aureus in presence of 0.5 mM D-Ala-D-Ala; type: functional
Cell membrane = assay: Binding affinity to cell membrane of Staphylococcus aureus grown in MHB medium at 8 ug/ml by scintillation counting relative to control
Procedure, shortened: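 S. aureus at 10^8 CFU/ml in MHB or PBS at 37°C, exposed to [14C]telavancin 8 µg/ml over 2 h. At each time point, cells collected on 0.2-µm filter plate, dried overnight at 37°C, and scintillation counted. Three independent experiments.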

Staphylococcus aureus [10] = assay: Antibacterial activity against Staphylococcus aureus assessed as induction of bacterial membrane depolarization at 8 ug/ml by flow cytometry in presence of 5 mM D-Ala-D-Ala; type: functional; procedure, shortened: as §4
Staphylococcus aureus [11] = assay: Antibacterial activity against Staphylococcus aureus assessed as induction of bacterial membrane depolarization at 8 ug/ml by flow cytometry in presence of 0.05 mM D-Ala-D-Ala; type: functional; procedure, shortened: as §4
Staphylococcus aureus [12] = assay: Antibacterial activity against vancomycin-intermediate Staphylococcus aureus ATCC 700699 assessed as induction of bacterial membrane depolarization at 32 ug/ml by flow cytometry; type: functional
Procedure, shortened: (§5)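 Strains with resistance phenotypes tested in the DiOC2(3) flow-cytometric depolarization assay. Cells at 10^6 CFU/ml in MHB at 37°C, dye final 30 µM, 5 min stain, 5,000 events, red/green ratio. Percent depolarization followed over time.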

Staphylococcus aureus [13] = assay: Antibacterial activity against Staphylococcus aureus assessed as induction of bacterial membrane depolarization at 32 ug/ml by flow cytometry in presence of 0.05 mM D-Ala-D-Ala; type: functional; procedure, shortened: as §4
Staphylococcus aureus [14] = assay: Inhibition of bacterial cell wall precursor lipid 2 synthesis in Staphylococcus aureus assessed as induction of membrane depolarization at 32 ug/ml by flow cytometry in presence of fosfomycin; type: functional; parameters: scale not given: the % may be the effect or the level left
Procedure, shortened: (§6)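 Cells then exposed to telavancin 32 µg/ml for 15 min (nisin 2 µg/ml, 5 min). DiOC2(3) flow cytometry. Percent depolarization expressed relative to samples without pretreatment.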

Staphylococcus aureus [15] = assay: Antibacterial activity against Staphylococcus aureus assessed as induction of bacterial cell lysis at 8 to 32 ug/ml by spectrophotometry; type: functional, organism-based; procedure, shortened: as §3
Staphylococcus aureus [16] = assay: Inhibition of bacterial cell wall precursor lipid 2 synthesis in Staphylococcus aureus assessed as induction of membrane depolarization at 32 ug/ml by flow cytometry in presence of bacitracin; type: functional; parameters: scale not given: the % may be the effect or the level left; procedure, shortened: as §6
Staphylococcus aureus [17] = assay: Antibacterial activity against heterogeneous vancomycin-intermediate Staphylococcus aureus ATCC 700698 assessed as induction of bacterial membrane depolarization at 32 ug/ml by flow cytometry; type: functional; procedure, shortened: as §5
Staphylococcus aureus [18] = assay: Antibacterial activity against methicillin-resistant Staphylococcus aureus ATCC 33591; type: functional; procedure, shortened: as §1
Staphylococcus aureus [19] = assay: Antibacterial activity against Staphylococcus aureus assessed as induction of bacterial membrane depolarization at 32 ug/ml by flow cytometry in presence of 0.5 mM D-Ala-D-Ala; type: functional; procedure, shortened: as §4
Staphylococcus aureus [20] = assay: Inhibition of bacterial cell wall precursor lipid 2 synthesis in Staphylococcus aureus assessed as induction of membrane depolarization at 32 ug/ml by flow cytometry in presence of D-cycloserine; type: functional; parameters: scale not given: the % may be the effect or the level left; procedure, shortened: as §6
Staphylococcus aureus [21] = assay: Antibacterial activity against Staphylococcus aureus assessed as induction of bacterial membrane depolarization by flow cytometry; type: functional, organism-based
Procedure, shortened: (§7)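 S. aureus ATCC 29213 grown in MHB at 37°C to A625 = 0.3, diluted to 10^6 CFU/ml in MHB. Compound added to 5 ml aliquots, shaking water bath at 37°C, usually 90 min endpoint. Samples mixed 1:1 with DiOC2(3) (final 30 µM) and stained 5 min. Flow cytometry of 5,000 events, red/green ratio; depolarized gate set from CCCP. IC50 from four-parameter sigmoidal fit.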

Staphylococcus aureus [22] = assay: Antibacterial activity against Staphylococcus aureus assessed as induction of bacterial membrane depolarization at 32 ug/ml by flow cytometry; type: functional; procedure, shortened: as §7
Staphylococcus aureus [23] = assay: Antibacterial activity against heterogeneous vancomycin-intermediate Staphylococcus aureus ATCC 700698; type: functional
Staphylococcus aureus [24] = assay: Antibacterial activity against Staphylococcus aureus in presence of 5 mM D-Ala-D-Ala; type: functional
Staphylococcus aureus [25] = assay: Antibacterial activity against vancomycin-intermediate Staphylococcus aureus ATCC 700699; type: functional; procedure, shortened: as §1
Staphylococcus aureus [26] = assay: Antibacterial activity against Staphylococcus aureus assessed as bacterial count at 8 to 32 ug/ml by turbidity assay; type: functional; procedure, shortened: as §3
Staphylococcus aureus [27] = assay: Antibacterial activity against Staphylococcus aureus assessed as induction of bacterial membrane depolarization at 8 ug/ml by flow cytometry in presence of 0.5 mM D-Ala-D-Ala; type: functional; procedure, shortened: as §4
Staphylococcus aureus [28] = assay: Antibacterial activity against Staphylococcus aureus assessed as induction of bacterial cell lysis at 8 to 32 ug/ml by turbidity assay; type: functional, organism-based
Procedure, shortened: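 S. aureus ATCC 33591 was grown in cation-adjusted MHB to early exponential phase (A625 = 0.3). 5-ml aliquots received compound at the final concentration and were incubated in a shaking 37°C water bath. Lysis was followed by turbidity. Cells were also imaged by microscopy at 0, 2 and 6 h, scoring at least 30 cells per condition. Lysostaphin served as the lysis control. Means ± SD of three independent experiments.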

CCCCCCCCCCNCCN[C@@]1(C)C[C@H](O[C@H]2[C@H](Oc3c4cc5cc3Oc3ccc(cc3Cl)[C@H](O)[C@@H](NC(=O)O)C(=O)N[C@@H](CC(N)=O)C(=O)N[C@H]5C(=O)N[C@H]3C(=O)N[C@H](C(=O)N[C@H](C(=O)O)c5cc(O)c(CNCP(=O)(O)O)c(O)c5-c5cc3ccc5O)[C@H](O)c3ccc(c(Cl)c3)O4)O[C@H](CO)[C@@H](O)[C@@H]2O)O[C@@H](C)[C@H]1O
MIC (Staphylococcus aureus [1]): 8 µg/mL (≈ 4.78 µM)
Activity (Staphylococcus aureus [2]): 35%

CCCCCCCCCC(=O)N[C@@H](Cc1c[nH]c2ccccc12)C(=O)N[C@H](CC(N)=O)C(=O)N[C@@H](CC(=O)O)C(=O)N[C@@H]1C(=O)NCC(=O)N[C@@H](CCCN)C(=O)N[C@@H](CC(=O)O)C(=O)N[C@H](C)C(=O)N[C@@H](CC(=O)O)C(=O)NCC(=O)N[C@H](CO)C(=O)N[C@@H]([C@H](C)CC(=O)O)C(=O)N[C@@H](CC(=O)c2ccccc2N)C(=O)O[C@@H]1C
MIC (Staphylococcus aureus [3]): 4 µg/mL (≈ 2.47 µM)

CCCCCCCCCCO [DECANOL]
MIC (Staphylococcus aureus [1]): 128 µg/mL (≈ 809 µM)
Activity (Staphylococcus aureus [4]): Active

CCCCCCCCCCNCCN[C@@]1(C)C[C@H](O[C@H]2[C@H](Oc3c4cc5cc3Oc3ccc(cc3Cl)[C@@H](O)[C@@H](NC(=O)[C@@H](CC(C)C)NC)C(=O)N[C@@H](CC(N)=O)C(=O)N[C@H]5C(=O)N[C@H]3C(=O)N[C@H](C(=O)N[C@H](C(=O)O)c5cc(O)c(CNCP(=O)(O)O)c(O)c5-c5cc3ccc5O)[C@H](O)c3ccc(c(Cl)c3)O4)O[C@H](CO)[C@@H](O)[C@@H]2O)O[C@@H](C)[C@H]1O [TELAVANCIN]
Activity (Staphylococcus aureus [5]): inactive
Activity (Staphylococcus aureus [6]): 77%
MIC (Staphylococcus aureus [7]): 0.5 µg/mL
Activity (Staphylococcus aureus [8]): 14%
MIC (Staphylococcus aureus [9]): 1 µg/mL
fold change (FC) (Cell membrane): 2.8
Activity (Staphylococcus aureus [10]): 7%
Activity (Staphylococcus aureus [11]): 33%
Activity (Staphylococcus aureus [12]): 61%
Activity (Staphylococcus aureus [13]): 68%
Activity (Staphylococcus aureus [14]): 29%
Activity (Staphylococcus aureus [15]): inactive
Activity (Staphylococcus aureus [16]): 27%
Activity (Staphylococcus aureus [17]): 78%
MIC (Staphylococcus aureus [1]): 0.25 µg/mL (≈ 0.142 µM)
MIC (Staphylococcus aureus [18]): ≤ 0.5 µg/mL
Activity (Staphylococcus aureus [19]): 19%
MIC (Staphylococcus aureus [3]): ≤ 0.5 µg/mL
Activity (Staphylococcus aureus [20]): 38%
Activity (Staphylococcus aureus [21]): Dose-dependent effect
IC50 (Staphylococcus aureus [21]): 3.6 µg/mL (≈ 2.05 µM)
Activity (Staphylococcus aureus [22]): 94%
MIC (Staphylococcus aureus [23]): ≤ 0.5 µg/mL
Activity (Staphylococcus aureus [2]): 49%
MIC (Staphylococcus aureus [24]): 4 µg/mL
MIC (Staphylococcus aureus [25]): 0.5 µg/mL (≈ 0.285 µM)
log10CFU/ml (Staphylococcus aureus [26]): 3
Activity (Staphylococcus aureus [4]): Active
Activity (Staphylococcus aureus [27]): 17%

CN[C@H](CC(C)C)C(=O)N[C@H]1C(=O)N[C@@H](CC(N)=O)C(=O)N[C@H]2C(=O)N[C@H]3C(=O)N[C@H](C(=O)N[C@H](C(=O)O)c4cc(O)cc(O)c4-c4cc3ccc4O)[C@H](O)c3ccc(c(Cl)c3)Oc3cc2cc(c3O[C@@H]2O[C@H](CO)[C@@H](O)[C@H](O)[C@H]2O[C@H]2C[C@](C)(N)[C@H](O)[C@H](C)O2)Oc2ccc(cc2Cl)[C@H]1O [VANCOMYCIN]
Activity (Staphylococcus aureus [28]): inactive
IC50 (Staphylococcus aureus [21]): > 96 µg/mL
MIC (Staphylococcus aureus [25]): 8 µg/mL (≈ 5.52 µM)
